High-throughput results as filed in PubChem.
Compounds with a hit are over-represented: about 1.8% of the library has one in this group of screens.
eIF4H FP inh = inhibitors of RNA binding by human eIF4H. 290,000 compounds, 0.94% hits. Q15056. inhibition, % at 35 µM. eIF4H fluorescence polarization binding assay;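 note: calls also rest on retests at 20 µM and on dose response follow-up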
eIF4E-4G inh = eIF4E/eIF4G interaction inhibition in translation initiation | P63073+Q04637 | TR-FRET eIF4E-eIF4GI(517-606) binding, 2 h | inhibition, % at 21.7 µM | 220,000 compounds, 0.37% hits;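 active = inhibition above about 30%, limit read from the data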;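 note: 0% = full FRET control wells and 100% = background wells lacking eIF4GI fragment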
HCV core dimer = blocks dimerization of HCV core protein. inhibition, % at 5 µM. 300,000 compounds, 0.33% hits. AID 1899. TR-FRET GST/Flag-core106 dimerization, 1536-well;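 active = inhibition above the mean of all tested compounds plus 3 SD, set per screening campaign, cut at about 45% in these data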
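test system = GST/Flag-tagged HCV core106 proteins | probe or stimulus = Eu donor and XL665 acceptor anti-tag antibodies | times = compound-protein-antibody incubation 4 h at 22.5 °C | signal = TR-FRET, excitation 340 nm, emission 617 and 671 nm | measure = percent inhibition of core106 dimerization signal | controls = wells lacking GST-core106 and wells with excess unlabelled core106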
MLLE-PAM2 inh = blocks PAM2 peptide binding to the PABP1 MLLE domain. P11940. inhibition, % at 20 µM. 360,000 compounds, 0.36% hits. AID 588489. GST-MLLE / FITC-PAM2 fluorescence polarization; in the data active = inhibition above about 35%, passing the limit was not always enough;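 note: plate controls were DMSO wells with GST-MLLE for no effect and wells lacking GST-MLLE protein for full effect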
Target sequence (P11940 whole entry, looked up, the tested form may be a part): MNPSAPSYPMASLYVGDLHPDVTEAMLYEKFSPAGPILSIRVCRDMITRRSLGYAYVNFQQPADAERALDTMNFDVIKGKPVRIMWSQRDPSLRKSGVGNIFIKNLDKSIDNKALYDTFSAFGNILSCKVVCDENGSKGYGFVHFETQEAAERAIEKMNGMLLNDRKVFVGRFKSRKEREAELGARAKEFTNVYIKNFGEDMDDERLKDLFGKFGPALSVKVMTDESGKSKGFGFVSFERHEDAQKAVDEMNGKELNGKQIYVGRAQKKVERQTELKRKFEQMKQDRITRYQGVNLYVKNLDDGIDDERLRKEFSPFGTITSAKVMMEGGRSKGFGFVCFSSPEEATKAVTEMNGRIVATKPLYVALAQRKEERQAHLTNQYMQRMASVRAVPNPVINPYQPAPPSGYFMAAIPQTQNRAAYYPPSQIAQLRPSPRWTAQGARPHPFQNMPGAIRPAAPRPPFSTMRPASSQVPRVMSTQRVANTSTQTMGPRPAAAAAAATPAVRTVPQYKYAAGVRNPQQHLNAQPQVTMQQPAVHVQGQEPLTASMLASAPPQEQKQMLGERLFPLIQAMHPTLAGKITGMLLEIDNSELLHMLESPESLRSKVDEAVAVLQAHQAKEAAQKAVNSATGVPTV
UBC9 SUMO inh = SUMOylation inhibition; 290,000 compounds, 0.36% hits; inhibition, % at 35 µM; AID 2006; HTRF SUMOylation assay, SAE1/SAE2 + UBC9, in vitro; in the data active = inhibition above about 50%, passing the limit was not always enough
PABP polyA inh = blocks human PABP binding to poly(A) RNA. P11940. 290,000 compounds, 1% hits. AID 2014. calls only at 35 µM. fluorescence polarization;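 note: calls also rest on retests at 20 µM and on dose response follow-up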
The depositor's hits bear a star; i = inactive; ? = inconclusive; · = not tested or not shown; + = active, no number; [ ] = dose if it differs, or a comment. Unless noted, the rule behind the calls is not given here.

SMILES	eIF4H FP inh	eIF4E-4G inh	HCV core dimer	MLLE-PAM2 inh	UBC9 SUMO inh	PABP polyA inh
O=C1CC(c2ccco2)Sc2nc3ccccc3n21 (stereo not drawn)	89.0*	1.8	3.7	-50.7	0.7	+
COc1ccc(N2CCN(CCCn3ccc(NC(=O)OCc4ccccc4)nc3=O)CC2)cc1	·	·	·	-8.4	·	·
O=C(NCCO)c1ccc2nc(-c3ccco3)c(-c3ccco3)nc2c1	86.7*	6.2	-4.8	40.4*	?	+
Cc1cccc(N(C)C(=O)CCS(=O)(=O)c2cc3c(cc2Cl)NC(=O)CO3)c1	-14.4	·	-9.5	39.3*	6.5	i
Nc1nnc(CC(=O)N/N=C/c2cc([N+](=O)[O-])cc(Br)c2O)s1	85.9*	-2.0	12.1	-86.3	99.2*	+
O=C1CC(=O)N(Cc2ccco2)C(=S)N1	63.5*	-1.4	1.8	-118.3	83.2*	+
COc1cc(C(=O)N/N=C/c2cc([N+](=O)[O-])cs2)cc(OC)c1OC	8.6	3.4	0.6	-5.2	68.1*	i
COc1cc(C2CC(=O)N(c3ccc(C)cc3)C(=O)C2)cc(OC)c1OC	-8.1	0.2	-5.5	-7.0	19.1	i
CCCCn1c(=NC(=O)c2ccc3c(c2)OCO3)c(C#N)cc2c(=O)n3cccc(C)c3nc21	81.0*	-20.8	43.5	-29.6	7.2	+
CCCS(=O)(=O)NC(=O)C1(C)CCN(C(=O)Cc2ccc(F)cc2)C1 (stereo not drawn)	·	·	·	-14.5	·	·
Cc1ccc(NC(=O)C(C)N2CCCc3ccccc32)cc1S(=O)(=O)N1CCOCC1 (stereo not drawn)	·	·	·	-9.2	·	·
O=C(CCC(=O)N1CCN(c2ccc(C(F)(F)F)cn2)CC1)c1cccs1	·	·	·	5.5	·	·
COc1ccc([N+](=O)[O-])cc1NC(=O)C1CCCO1 (stereo not drawn)	-6.2	14.1	-3.0	12.2	1.1	i
O=C(O)CN1C(=O)/C(=C\c2cc(Br)ccc2OCc2ccc(Cl)cc2Cl)SC1=S	88.5*	·	22.0	12.3	32.5	+
CCOc1ccccc1Nc1cc(C)c2cccc(C)c2n1	-4.2	·	-4.9	6.4	6.1	i
O=[N+]([O-])c1ccc(Cl)c(-c2ccc(/C=N/c3c(-c4ccco4)nc4ccccn34)o2)c1	?	14.2	7.8	1.6	12.2	+
CC(Oc1ccc(Cl)cc1Cl)C(=O)Nc1ccc(O)cc1 (stereo not drawn)	2.6*	-1.4	3.3	10.4	2.6	i
O=C(N/N=C/c1ccc([N+](=O)[O-])o1)c1cc(-c2cccc(Br)c2)nc2ccccc12	56.0*	1.4	71.3*	-19.3	-1.4	i
COc1cc(C2c3c(n[nH]c3C)C(=O)N2c2ccc(C)cc2)ccc1O (stereo not drawn)	7.5	-2.2	0.9	0.2	19.6	i
O=C(Nc1cccc(Cl)c1)Nc1sccc1-c1nc2ccccc2s1	78.6	1.4	-4.8	-100.2	3.2	+
Cc1ccc(S(=O)(=O)c2c(N)n(/N=C/c3ccco3)c3nc4ccccc4nc23)cc1	69.1*	-4.1	17.8	-17.4	48.0	+
CC(=O)c1ccc(N2C(=NC(=O)C3CCCCC3)SC3CS(=O)(=O)CC32)cc1 (stereo not drawn)	-1.1	·	3.7	-14.4	-5.7	i
COc1ccc(C2c3cc(OC)c(OC)cc3CCN2S(C)(=O)=O)cc1OC (stereo not drawn)	?	42.0*	·	-8.9	10.6	?
COc1ccc(NS(=O)(=O)c2ccc(NS(=O)(=O)c3cccc(C(=O)O)c3)cc2)cc1	-4.0	·	11.5	5.1	15.1	i
CNc1cccc2c1C(=O)c1ccccc1C2=O	78.3*	-1.5	-25.3	41.1*	-8.3	+
SMILES	eIF4H FP inh	eIF4E-4G inh	HCV core dimer	MLLE-PAM2 inh	UBC9 SUMO inh	PABP polyA inh
O=C(NC1CCCC1)c1ccc2nc[nH]c2c1	0.9	1.2	-2.5	1.4	10.5	i
CC(C)COc1ccc(C(=O)N2C(=O)c3ccc(N)cc3C2=O)cc1	-1.7	0.5	6.8	-3.6	34.4	i
O=Cc1ccc(N2N=C(c3ccccc3)CC2c2ccccc2)cc1 (stereo not drawn)	-1.8	·	10.0	-2.3	9.9	i
C=CCN1C(=O)/C(=C\c2ccc(OC(=O)c3ccco3)c(OC)c2)SC1=S	-10.1	-3.1	6.7	-0.9	-0.2	i
C=C(C)C(=O)Nc1cccc(C2=NOC3(C2)C[C@@H](C(N)=O)N(C(=O)/C(C)=C/C)C3)c1 (stereo partly drawn)	82.6*	9.6	-114.3	-1.9	9.4	+
Cc1cc(=O)n(C2CCS(=O)(=O)C2)[nH]1 (stereo not drawn)	-8.3	0.7	4.8	23.6	90.1*	i
